The EternaBench riboswitch data

Test system: MS2 coat protein
Assay: apparent Kd, MS2 coat protein; higher = weaker binding; RNA-MaP array; FMN 200 µM where present
Outline: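 The apparent Kd is the median of filtered binding-curve fits, one per cluster, to green signal normalised to red-channel RNA signal and control-cluster median Fmax. The clusters were on Illumina sequencing chips, and stalled E. coli RNA polymerase had transcribed the designs on them. Titration used SNAP-549-labelled MS2 coat protein from 0.7 or 1.5 nM, doubling to 3 µM, without and then with constant ligand, in 100 mM Tris-HCl pH 7.5, 80 mM KCl, 4 mM MgCl2, BSA, DTT, yeast tRNA and Tween-20.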

[1] = designed as: OFF switch for flavin mononucleotide, no ligand
[2] = ligand present: flavin mononucleotide, designed as: OFF switch for flavin mononucleotide
[3] = designed as: ON switch for flavin mononucleotide, no ligand
[4] = ligand present: flavin mononucleotide, designed as: ON switch for flavin mononucleotide

Row | Sequence | apparent Kd [1] | apparent Kd [2] | apparent Kd [3] | apparent Kd [4]
1 | GGUGGACAUGAGGAUCACCCAUGUGAGGAUAUCGGCCGGCUAGUGGUGGCUGGCUUCUCGAGAAGGCGCAUAGU | 61.8 nM | 99.7 nM |  | 
2 | CGAACCCGAGGAUAUCGUAAACCCGACAUGAGGAUCACCCAUGUCAUCCUCACGGCGCCACGAGAAGGCGGUGUUU | 56.5 nM | 160 nM |  | 
3 | AGCUACGUUUCGUAGCAGCUAGGUGAGGAUAUUCAAUUUUUCACAUGAGGAUCACCCAUGUAAAAGAAGAAGGCGCCUAGAAAG |  |  | 4.28 nM | 4.25 nM
4 | GGCAGAUUCCACAUGAGGAUCACCCAUGUGCUCUUCCGGGCACAGGAUAUCCGCAGUGGUUUCUUGGAGAAGGGUGCUGAUUAA |  |  | 26.8 nM | 42.4 nM
5 | UUGGACGUCGUAGGAUAUGUAGGAUAUUCCUACAUGAGGAUCACCCAUGUUGACACGGAAGAAGGACAGAAGGACGAUGUCCAU |  |  | 11.6 nM | 4.23 nM
6 | GGGAAGUUAGGAUAUGCUGCUCGUCACUUGCGUGAUGAGUAGCAGAAGGGACAUGAGGAUCACCCAUGUAAAAA | 51.1 nM | 26.8 nM |  | 
7 | CAUACACAUGAGGAUCACCCAUGUGAGGAUAUGCGUACGUUGUCAGUAGGCGACGUGCGCAGAAGGCGCGUGUU | 60.5 nM | 47.7 nM |  | 
8 | GGAUGUCAAAGACAUCCAAUACGAACAUGAGGAUCACCCAUGUAGGAUAUGCUACUCAAAGAGUAGCAGAAGGACAUGUGCCUU | 33.6 nM | 271 nM |  | 
9 | GUCUGGCUAGGAUAUACAGAAUCCACGAGUCGGUUGCCCUGACAUGAGGAUCACCCAUGUAGAAGGAGCGAGAA | 17.9 nM | 24.3 nM |  | 
10 | AGGAGGUCAGGAUAUGCAUGGCGGGACUUGCGUCGUGGCGUGCAGAAGGGACAUGAGGAUCACCCAUGUGGAGA | 86.1 nM | 220 nM |  | 
11 | CAAUGGGCGGUAGGAUAUCCGGUGUUUGGCAAAGGAGAAGGACUCACCAUACAUGAGGAUCACCCAUGUGAAGCGGGUCCUCAA | 8.48 nM | 10.1 nM |  | 
12 | AGACUGAAUGUUAGGAUAUGGUUUCGGGUCUCGGACCAGAAGGAACAUGAGGAUCACCCAUGUGCCGUGGUUGU | 29 nM | 153 nM |  | 
13 | ACAAGCUCACAUGAGGAUCACCCAUGUGGUCGCUAAUAUACCAGAAGGGUGGGUCCUAAUGAUGUACAGGAUAUGGAGUAGGCG |  |  | 196 nM | 62 nM
14 | GCUGGUCAAGGAUAUAUAUGACGUGCUUCGGCACGAAGAUCACAUGAGGAUCACCCAUGUAGAAGGUGACCAGC | 96.9 nM | 793 nM |  | 
15 | AAAUAAAGCAGUGUAUUAAGAUCACAUGAGGAUCACCCAUGUAGAAGGCUCGAGCAAAAUGCUCGAGAGGAUAUGCAACACUGC | 5.12 nM | 35 nM |  | 
16 | UGAUCGAGAGAUCUUAGAUUCUGGUAGGAUAUACAUUAUGUUUAAAAUACAUGAGGAUCACCCAUGUAGAAGGACUAGAGUCUA | 6.76 nM | 13.9 nM |  | 
17 | GUGGUCAGACAUGAGGAUCACCCAUGUGGAAUAAAUAAGGAGAAGGAUAUCUAAUAUAGGAUAUAAGAGAAGGUUUGGUUGGUG |  |  | 74 nM | 68 nM
18 | AACAGUACAGGAUAUACAUGAGGAUCACCCAUGUGACAAUUAAGUGGCGUACCACAGAGUAGAAGGGUACUGGA | 35 nM | 151 nM |  | 

Row | Sequence | apparent Kd [1] | apparent Kd [2] | apparent Kd [3] | apparent Kd [4]
19 | UGUAUGGACAGAGGAUAUACAGAUAGGAUCUACUAUCAAACAGUCCUGACAUGAGGAUCACCCAUGUAGAAGGCUGUCCAUACU | 22.8 nM | 105 nM |  | 
20 | UUCCUCUUAACAUGAGGAUCACCCAUGUAUUAUUUGGUAAUUGAGGAUAUAUUUUUAAUGUUUAUAUAGAAGGCAAAUACAGUU | 45.7 nM | 49.3 nM |  | 
21 | UAUAAGAACGAAGGAUAUGGUUACAUGAGGAUCACCCAUGUAUUAAUUUUGAUCUAUUUUUAUAACCAGAAGGUCGAGAGUAAA | 36.2 nM | 49.5 nM |  | 
22 | CCCAAACUUGGGUUUGGUGGUGCAUAGGAUAUGCUUGAACAUGAGGAUCACCCAUGUACUAUUGUGCAGAAGGGUGCAUGGCAA |  |  | 401 nM | 29.1 nM
23 | CCUCCACAGGAGGAUAUCAUCAAACUAUUGUGAUGAGAAGGCCUGACAUGAGGAUCACCCAUGUUAUCGUGAUG | 56 nM | 185 nM |  | 
24 | GCUGCAAAGUAAGGAUAUGCCUAGGAAACCUAGGCAGAAGGUACAUGAGGAUCACCCAUGUUAACCCAAAGGGAAUAAAGCAGC | 15.8 nM | 25.3 nM |  | 
25 | AAAACAUGAGGAUCACCCAUGUAAAGAUCGGUUGAUGAAAGUGAGGAUAUACAAAAUUUUAUGGAGUAGAAGGCACUGGGUACA |  |  | 44.6 nM | 40.9 nM
26 | GCAGCACUCUUUAACAUGAGGAUCACCCAUGUCAAAAGACAUGAGGAUAUGCAUCUGAAGAAGAUGCAGAAGGCAUUGUGCUGC |  |  | 32.3 nM | 6.94 nM
27 | AACUUCAGAGGAUAUACAUGAGUGAAAAAAGUCUGAUAACUACAUGAGGAUCACCCAUGUAGAAGGCUGUAGCA | 29.1 nM | 35.4 nM |  | 
28 | UACUUGUUAGGAUAUCUUACAUUUGCAUUAUAGCAACUAUUGGAGAAGGGACAUGAGGAUCACCCAUGUUUGGU | 39.9 nM | 48.2 nM |  | 
29 | GUGACGAAUGUAGGAUAUGCUGAGGAAUACUCAGCAGAAGGACAUGAGGAUCACCCAUGUCAUCCUUAUAAUAAAUAUCGUCAC | 13.4 nM | 17.7 nM |  | 
30 | CAGUGCAAUGUAGGAUAUGCUCAGGAUAACUGAGCAGAAGGACAUGAGGAUCACCCAUGUAAAAUGAAAGAUAAUAAAGCACUG | 16.6 nM | 49.9 nM |  | 
31 | GCCCUCCCUGAGGAUAUUAUCUGGUUCGAUUGAUAAGAAGGCAGUACAUGAGGAUCACCCAUGUGGUUCGUUUG | 108 nM | 285 nM |  | 
32 | UGGUCAACAUCAGGAUAUUAACAUGGGCUACACUAAGAAGGGAUAAUGAAAUACGAACUAAACGCACAUGAGGAUCACCCAUGU |  |  | 34.4 nM | 25 nM
33 | CAGUCUACAGGAUAUACAUGAGGAUCACCCAUGUGUAUUCACUUUCAGUAGUCUUUAUGUAGAAGGGUAGACUG | 15.9 nM | 26.7 nM |  | 
34 | CGAAACUACGAGAAGGACAUGUGGUCCUUCAGUUACAUGAGGAUCACCCAUGUAGGAUAUCGUAGUUUCAGGAUCGUGAGAUCG | 45 nM | 19.4 nM |  | 
35 | UGAGCCUCGUGAGGAUAUACAUGAGGAUCACCCAUGUAGUAAAGUGAACGGAGGAAACUCCGAAUGUAGAAGGCACGAGGCUCA | 13.2 nM | 85.8 nM |  | 
36 | GGUGCACGCACAGGAUAUCCGGCGGAGCUCGUCGGAGAAGGGUGACAUGAGGAUCACCCAUGUACGUGCAACCCAGUUUGAGAG |  |  | 45.2 nM | 30.7 nM
